Experimental data published in ChEMBL document CHEMBL5335820, “Novel quinolinepiperazinyl-aryltetrazoles targeting the blood stage of Plasmodium falciparum” (RSC Med Chem, 2024).

How the values were obtained:
[1] = Cytotoxicity against human HEK293 cells assessed as reduction in cell viability incubated for 24 hrs by MTT assay; assay type: toxicity, cell-based
[2] = test system: Plasmodium falciparum; assay: Antiplasmodial activity against chloroquine sensitive Plasmodium falciparum 3D7 infected in human erythrocytes assessed as inhibition of parasite growth at 100 uM incubated for 72 hrs by SYBR green I staining based fluorescence plate reader analysis relative to control; assay type: functional; conditions: 3D7, Erythrocyte
In short: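 Pf3D7 grown in O+ human erythrocytes at 4% haematocrit, Albumax (0.05%)-RPMI, 37 °C, 5% O2/5% CO2/90% N2, sorbitol-synchronised at ring stage. Single-point screen at 100 μM, final DMSO 0.4%, triplicate wells, 72 h. Read-out by SYBR Green I lysis buffer (Tris pH 7.5, EDTA, saponin, Triton X-100), 1 h dark at 37 °C, ex 485/em 530 nm. Growth expressed relative to untreated culture.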

[3] = test system: Plasmodium falciparum; assay: Antiplasmodial activity against chloroquine sensitive Plasmodium falciparum 3D7 infected in human erythrocytes assessed as inhibition of parasite growth incubated for 72 hrs by SYBR green I staining based fluorescence plate reader analysis; assay type: functional, organism-based; conditions: 3D7, Erythrocyte
In short: (§1)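 Pf3D7 or PfINDO was cultured in O+ human erythrocytes at 37 °C under 5% O2/5% CO2/90% N2 and ring-synchronised with 5% sorbitol. Cultures were exposed to 0–100 μM in triplicate for 72 h, with final DMSO 0.4%. After SYBR Green I lysis buffer (1 h, dark, 37 °C), fluorescence was read at 485/530 nm. Chloroquine-well counts were subtracted as background, and IC50 was obtained by non-linear regression.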

[4] = Resistance index, ratio of IC50 of chloroquine resistant Plasmodium falciparum INDO to chloroquine sensitive Plasmodium falciparum 3D7; assay type: functional
In short: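 Resistance index = IC50 against PfINDO / IC50 against Pf3D7. Both IC50s came from 72 h SYBR Green I assays.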

[5] = test system: Plasmodium falciparum; assay: Antiplasmodial activity against chloroquine resistant Plasmodium falciparum INDO infected in human erythrocytes assessed as inhibition of parasite growth at 100 uM incubated for 72 hrs by SYBR green I staining based fluorescence plate reader analysis relative to control; assay type: functional; conditions: Erythrocyte
In short: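 Single-concentration screen at 100 μM against PfINDO, triplicate wells, 72 h. Final DMSO was 0.4%. Growth was read by SYBR Green I lysis (excitation 485, emission 530 nm) and expressed relative to untreated culture, taken as 100% growth.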

[6] = test system: Plasmodium falciparum; assay: Antiplasmodial activity against chloroquine resistant Plasmodium falciparum INDO infected in human erythrocytes assessed as inhibition of parasite growth incubated for 72 hrs by SYBR green I staining based fluorescence plate reader analysis; assay type: functional, organism-based; conditions: Erythrocyte; in short: as §1
[7] = Cytotoxicity against human Huh-7 cells assessed as reduction in cell viability incubated for 24 hrs by MTT assay; assay type: toxicity, cell-based
[8] = Selectivity index, ratio of CC50 for human HEK293 cells to IC50 of chloroquine resistant Plasmodium falciparum INDO infected in human erythrocytes; assay type: toxicity, cell-based; conditions: read-out: Ratio CC50/IC50
In short: (§2)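 Selectivity index = CC50 / PfINDO IC50. CC50 came from MTT assays: 10^4 HEK293 or HUH7 cells per well, seeded overnight and exposed to 0–100 μM for 24 h, then MTT for 4 h at 37 °C with formazan dissolved in DMSO and read at A570. Controls were 0.8% DMSO (full growth) and 10% DMSO (zero growth).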

[9] = Selectivity index, ratio of CC50 for human Huh-7 cells to IC50 for antiplasmodial activity against chloroquine resistant Plasmodium falciparum INDO infected in human erythrocytes; assay type: toxicity, cell-based; conditions: read-out: Ratio CC50/IC50; in short: as §2
[10] = test system: Plasmodium falciparum; assay: Antiplasmodial activity against chloroquine resistant ring-stage Plasmodium falciparum INDO infected in human erythrocytes assessed as inhibition of parasite growth incubated for 12 hrs; assay type: functional, organism-based; conditions: Erythrocyte
In short: (§3)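 PfINDO cultures were staged at 0–6 h (rings), 18–22 h (trophozoites), 30–34 h (early schizonts) and 40–44 h (late schizonts) post-invasion. Each was exposed to varying concentrations for 12 h, washed free of compound by centrifugation, and grown 48 h in drug-free medium. IC50 came from growth curves, with untreated culture as 100% and chloroquine-treated culture as 0% growth.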

[11] = test system: Plasmodium falciparum; assay: Antimalarial activity against chloroquine resistant early schizont Plasmodium falciparum INDO infected in human erythrocytes assessed as inhibition of parasite growth incubated for 12 hrs; assay type: functional, organism-based; conditions: Erythrocyte; in short: as §3
[12] = test system: Plasmodium falciparum; assay: Antimalarial activity against chloroquine resistant trophozoites-stage Plasmodium falciparum INDO infected in human erythrocytes assessed as inhibition of parasite growth incubated for 12 hrs; assay type: functional, organism-based; conditions: Erythrocyte; in short: as §3
[13] = test system: Plasmodium falciparum; assay: Antimalarial activity against chloroquine resistant late schizont Plasmodium falciparum INDO infected in human erythrocytes assessed as inhibition of parasite growth incubated for 12 hrs; assay type: functional, organism-based; conditions: Erythrocyte; in short: as §3

Row | SMILES | CC50 at 24 h [1] [µM] | inhibition at 100 µM [2] [%] | IC50 [3] [µM] | Ratio IC50 [4] | inhibition at 100 µM [5] [%] | IC50 [6] [µM] | CC50 at 24 h [7] [µM] | selectivity ratio [8] | selectivity ratio [9] | IC50 [10] [µM] | IC50 [11] [µM] | IC50 [12] [µM] | IC50 [13] [µM]
1 | O=C(Cn1nnc(-c2ccc(F)cc2)n1)N1CCN(c2ccnc3cc(Cl)ccc23)CC1 | > 400 | > 50 | 15.6 | 0.8 | > 50 | 12.4 | 24.2 | 32.2 | 1.95 | – | – | – | –
2 | COc1cccc(-c2nnn(CCCN3CCN(c4ccnc5cc(Cl)ccc45)CC3)n2)c1 | 342 | > 50 | 9.9 | 0.77 | > 50 | 7.66 | > 400 | 44.6 | > 52.2 | – | – | – | –
3 | O=C(Cn1nnc(-c2cccc(Br)c2)n1)N1CCN(c2ccnc3cc(Cl)ccc23)CC1 | > 400 | > 50 | 10.5 | 0.86 | > 50 | 8.99 | > 400 | 44.5 | > 44.5 | – | – | – | –
4 | COc1ccc(-c2nnn(CCCN3CCN(c4ccnc5cc(Cl)ccc45)CC3)n2)cc1OC | > 400 | > 50 | 4.84 | 1.23 | > 50 | 5.97 | 129 | 67 | 21.7 | – | – | – | –
5 | Clc1cccc(-c2nnn(CCCN3CCN(c4ccnc5cc(Cl)ccc45)CC3)n2)c1 | > 400 | > 50 | 10.7 | 1.87 | > 50 | 19.9 | > 400 | 20.1 | > 20.1 | – | – | – | –
6 | Clc1ccc2c(N3CCN(CCCn4nnc(-c5cccc(Br)c5)n4)CC3)ccnc2c1 | > 400 | > 50 | 3.84 | 1.83 | > 50 | 7.05 | > 400 | 56.8 | > 56.8 | 8.67 | 8.24 | 7.31 | 4.62
7 | Cc1ccc(-c2nnn(CCCN3CCN(c4ccnc5cc(Cl)ccc45)CC3)n2)cc1 | > 400 | > 50 | 8 | 0.79 | > 50 | 6.35 | 310 | 63 | 48.8 | – | – | – | –
8 | O=C(Cn1nnc(-c2cccc(F)c2)n1)N1CCN(c2ccnc3cc(Cl)ccc23)CC1 | > 400 | > 50 | 8.14 | 1.04 | > 50 | 8.46 | > 400 | 47.3 | > 47.3 | – | – | – | –
9 | O=C(Cn1nnc(-c2ccc(Cl)cc2)n1)N1CCN(c2ccnc3cc(Cl)ccc23)CC1 | > 400 | > 50 | 32.1 | 0.43 | > 50 | 14 | > 400 | 28.7 | > 28.7 | – | – | – | –
10 | CC(C)c1ccc(-c2nnn(CC(=O)N3CCN(c4ccnc5cc(Cl)ccc45)CC3)n2)cc1 | > 400 | > 50 | 15.9 | 0.42 | > 50 | 6.66 | > 400 | 60.1 | > 60.1 | 18.5 | 21.5 | 24.9 | 26.7
11 | Fc1cccc(-c2nnn(CCCN3CCN(c4ccnc5cc(Cl)ccc45)CC3)n2)c1 | > 400 | > 50 | 22.9 | 0.62 | > 50 | 14.2 | > 400 | 28.1 | > 28.1 | – | – | – | –
12 | O=C(Cn1nnc(-c2cccc(Cl)c2)n1)N1CCN(c2ccnc3cc(Cl)ccc23)CC1 | > 400 | > 50 | 12.6 | 0.47 | > 50 | 5.91 | > 400 | 67.7 | > 67.7 | 19.6 | 15.9 | 5.39 | 24.8
13 | CC(C)c1ccc(-c2nnn(CCCN3CCN(c4ccnc5cc(Cl)ccc45)CC3)n2)cc1 | > 400 | > 50 | 3.12 | 2.69 | > 50 | 8.37 | > 400 | 47.8 | > 47.8 | – | – | – | –
14 | O=[N+]([O-])c1cccc(-c2nnn(CCCN3CCN(c4ccnc5cc(Cl)ccc45)CC3)n2)c1 | > 400 | > 50 | 9.17 | 1.76 | > 50 | 16.2 | 72 | 24.7 | 4.45 | – | – | – | –
15 | O=C(Cn1nnc(-c2ccc(Br)cc2)n1)N1CCN(c2ccnc3cc(Cl)ccc23)CC1 | > 400 | > 50 | 17.5 | 0.64 | > 50 | 11.2 | > 400 | 35.6 | > 35.6 | – | – | – | –
